Measurements published in the EternaBench riboswitch data.

Tested on: MS2 coat protein
Assay: apparent Kd, MS2 coat protein; higher = weaker binding; RNA-MaP array; theophylline 2 mM where present
How it was run: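 Stalled E. coli RNA polymerase transcribed the designs on Illumina sequencing-chip clusters. SNAP-549-labelled MS2 coat protein was titrated from 0.7 or 1.5 nM, doubling to 3 µM, without and then with constant ligand, in 100 mM Tris-HCl pH 7.5, 80 mM KCl, 4 mM MgCl2, BSA, DTT, yeast tRNA and Tween-20. Per-cluster binding curves were fitted to green signal normalised to red-channel RNA signal and control-cluster median Fmax. The apparent Kd is the median of the filtered fits.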

[1] = designed as: OFF switch for theophylline, no ligand
[2] = ligand present: theophylline, designed as: OFF switch for theophylline
[3] = designed as: ON switch for theophylline, no ligand
[4] = ligand present: theophylline, designed as: ON switch for theophylline

| Sequence | apparent Kd [1] | apparent Kd [2] | apparent Kd [3] | apparent Kd [4] |
| --- | --- | --- | --- | --- |
| AAAUAAAUAACUGAUACCAGUGGACUGACAUGAGGAUCACCCAUGUUGGGUUUUGUUGUCCACCCUUGGCAGCGGGCAUAUAAAA | 24.8 nM | 66.9 nM | – | – |
| AAUAACAUGAGGAUCACCCAUGUAAAAGAUACCAGAGUGAUGAUCCUCCCUUGGCAGCUUAAACGCUAUUGAUUACAAUAGCGAA | – | – | 41.5 nM | 144 nM |
| AACAUGAGGACGGAUACCAGUCACAUGAGGAUCACCCAUGUACAUGAGGAUCACCCAUGUGGCCCUUGGCAGCCGCAUGUGAUCA | 327 nM | 473 nM | – | – |
| CCUGCGUUUCUUUUCUUUCGCAGGAAUGAUACCAGUAGGGAAACCUACCCUUGGCAGCAUGGGACAUGAGGAUCACCCAUGUAAU | – | – | 439 nM | 89.3 nM |
| AACCGAGGCUAUCCUCUCCGACUAUGUGAUACCAGAAUAAUUUUAUUCCCUUGGCAGCAUGACAUGAGGAUCACCCAUGUCUCUU | – | – | 15.8 nM | 20.7 nM |
| GAAACGUAGGUGGAGCGGUGAAAUGGCGAUACCAGCGUGGAAACACGCCCUUGGCAGCGUUAGAACAUGAGGAUCACCCAUGUUU | 25.2 nM | 112 nM | – | – |
| GAUGAACUAUUCGAUACCAGACCACAUGAGGAUCACCCAUGUGUGUUUCGUCCUUAGCCGGUCCCUUGGCAGCGAAUAGUUUAUC | 20.2 nM | 30.3 nM | – | – |
| AAACAUUGCUCAGAUACCAGACAUGAGGAUCACCCAUGUACCAAGGUACCCGAAAGGAAUGUCCCUUGGCAGCUGAGCAAUGAAA | 10.1 nM | 27.4 nM | – | – |
| GAUGAUAUUGCAGAUACCAGACACAUGAGGAUCACCCAUGUCUCUGUGAUGUAGGAUUGUGUCCCUUGGCAGCUGCGAUAUCAUC | 229 nM | 91.3 nM | – | – |
| AUACCUAAUGUUACAUUUUCCUUUUCAGAUACCAGACUUUACGUUGUCCCUUGGCAGCUGUAUCACAUGAGGAUCACCCAUGUUG | – | – | 16.6 nM | 16.9 nM |
| UUAGAUAUGACAGAUACCAGCGUGUUGUUGAACAUGAGGAUCACCCAUGUAGUGAUCGAGCGCCCUUGGCAGCUGGUGUGUUUGG | – | – | 161 nM | 181 nM |
| UCGCAUUGCUCAGAUACCAGACAUGAGGAUCACCCAUGUACCAAGGUACCCGAAAGGAAUGUCCCUUGGCAGCUGAGCAAUGCGU | 9.82 nM | 23.6 nM | – | – |
| ACAUGAGGAUCACCCAUGUAAUGGCACGAUACCAGCUGAUCCCGUGGCCCUUGGCAGCGUCCGGUGUGGUCCGCCGGGUUGGAGC | – | – | 21 nM | 39.3 nM |
| ACCGCAGGUCCUGAUACCAGAGACAUGAGGAUCACCCAUGUCCGAUCGUCCUGCCUCAGGCUCCCUUGGCAGCAGGGCUUGUCCU | 14.3 nM | 27.1 nM | – | – |
| AUAUGAUCAUACGAUACCAGAAAUGGUAUUCCUUUAUUUCUUACAUGAGGAUCACCCAUGUUCCCUUGGCAGCGUAUGAUCAUAU | 363 nM | 123 nM | – | – |
| UCACAUGAGGAUCACCCAUGUACAGGCGAUACCAGCCGUACAUUGGGCCCUUGGCAGCGCACCGAGACCUUUUAAAGCACUUCGG | – | – | 35.1 nM | 121 nM |
| UUAUCUAUAUUCGAUACCAGUACCCUGGCCGCAAAUCCUAACAUGAGGAUCACCCAUGUGUACCCUUGGCAGCGGGUAUGGGUUU | 23.2 nM | 88.8 nM | – | – |
| CGUAUCGUAACUGAUACCAGUGUACUGACAUGAGGAUCACCCAUGUUGGGUUUUGUUGUACACCCUUGGCAGCAGAAUCGAUACG | 67 nM | 103 nM | – | – |
| AUGUUUGUGUGAGAUACCAGUGAGGCCACAUGAGGAUCACCCAUGUCCCUCACUCCGGCCCACCCUUGGCAGCUCUUAUAGAAAA | 10 nM | 59.6 nM | – | – |
| GGCUGUUGCUCUUUGAAGCGGCAGCGUGAUACCAGAUGUAAGAGCGUCCCUUGGCAGCACGUUUACAUGAGGAUCACCCAUGUCA | – | – | 211 nM | 72.8 nM |
| AAUAACAUGAGGAUCACCCAUGUAAAAGAUACCAGAGUGAUGAUCCUCCCUUGGCAGCUUAACGCUGAUUGGAAACAAUCAGCGA | – | – | 147 nM | 225 nM |
| AUGUUUGUGUGAGAUACCAGUGAGGCCACAUGAGGAUCACCCAUGUCCCUCACUCCGGCCCACCCUUGGCAGCUCUUAUAGUAAA | 9.5 nM | 39.4 nM | – | – |
| GAUCCUCGUACGGAUACCAGCGACUAACAUGAGGAUCACCCAUGUGAUAAAGAAAAUAUUUGCCCUUGGCAGCCGAAUAGAUAGU | – | – | 72.7 nM | 34.9 nM |
| AUCCUCAAGAAUGAUACCAGACCAAACAUGAGGAUCACCCAUGUAUCAGGCAAUUGUUACGUCCCUUGGCAGCAUGUAAGCCGAC | – | – | 54.9 nM | 60.2 nM |
| UCGUGUAAAACGGAUACCAGUGAGAAGGAUACAUGAGGAUCACCCAUGUGAGUUGAUCCACACCCUUGGCAGCUGUAUAUAUCUA | – | – | 118 nM | 706 nM |
| AACCGAGGCUAUCCUCUAAGAAAAUGUGAUACCAGAAUAAUUUUAUUCCCUUGGCAGCAUGACAUGAGGAUCACCCAUGUGUCUU | – | – | 187 nM | 151 nM |
| CAUACUUUAUCCUAUGAGCCUAUUUGUGAUACCAGCAUCUAAAUUUGCCCUUGGCAGCACUUACAUGAGGAUCACCCAUGUUUUA | – | – | 26.8 nM | 40.7 nM |

| Sequence | apparent Kd [1] | apparent Kd [2] | apparent Kd [3] | apparent Kd [4] |
| --- | --- | --- | --- | --- |
| AGCCCUGUGCUAGAUACCAGCUACAUGAGGAUCACCCAUGUGCGUCAGGACUGACUGUGUAGCCCUUGGCAGCUACUCGCAUGUA | 16.2 nM | 30.9 nM | – | – |
| ACGAUACGACAUGAGGAUCACCCAUGUGAUACCAGCGUGGAAACACGCCCUUGGCAGCACAAAUACUCCAAUAACGUAUCGAAAA | 260 nM | 240 nM | – | – |
| CCAUACGUAACUGAUACCAGUGUACUGACAUGAGGAUCACCCAUGUUGGGUUUUGUUGUACACCCUUGGCAGCAGAAUCGUAUGG | 69 nM | 101 nM | – | – |
| GCACCAGGUACGGAUACCAGCUGCCACAGUUACAUGAGGAUCACCCAUGUGAUAAAGUGUAGCCCUUGGCAGCUGUACCUGGUGC | – | – | 114 nM | 14.3 nM |
| UGGCAGCACCUCAUGUGCUGCCAAGGUGAUACCAGCAUCGAAAGAUGCCCUUGGCAGCACCAACAUGAGGAUCACCCAUGUAAUA | – | – | 165 nM | 152 nM |
| ACGUCACGUUUACUCGUGGUUUCGUUCGAUACCAGUAGCGAGAGUUACCCUUGGCAGCGACAUGAGGAUCACCCAUGUACGAAGA | 13.1 nM | 27.2 nM | – | – |
| CAUUAUGUAACUGAUACCAGUGUACUGACAUGAGGAUCACCCAUGUUGGGUUUUGUUGUACACCCUUGGCAGCAGAAUCAUAAUG | 63.5 nM | – | – | – |
| UGACAUUGCUCAGAUACCAGACAUGAGGAUCACCCAUGUGCCAAAUACGUACAAAUAAAUGUCCCUUGGCAGCUGAGCAAUGUCU | 14.2 nM | 266 nM | – | – |
| AGCGACAUGCGUGAUACCAGCUACAUGAGGAUCACCCAUGUACGUCAGAAAUGACUGUGUAGCCCUUGGCAGCAUAAUGCAUGUC | 40.9 nM | 70.5 nM | – | – |
| UCCUCCUCCGCAAGGAGGAGGAGUUGCGAUACCAGCACGGUAACGUGCCCUUGGCAGCGCACAUGAGGAUCACCCAUGUCAUGUU | 17.6 nM | 22.3 nM | – | – |
| ACUAACUAUAGUGAUACCAGACGUACAUGAGGAUCACCCAUGUUACAUUCUUGGUUAAAAGUCCCUUGGCAGCACGAUAAGUUCG | 9.74 nM | 9.5 nM | – | – |
| GAACAUGAGGAUCACCCAUGUGAGAAUGAUACCAGUAGAAGAAGAUGCCCUUGGCAGCGUGCGUGAGGAUCACCCAUGUAGGAGG | 24.2 nM | 27.9 nM | – | – |
| GAGCUGAUGUAGGGUGGAUAUCCUUGAGAUACCAGUACAGAAAUGUACCCUUGGCAGCUCUUCCUUACAUGAGGAUCACCCAUGU | 18.7 nM | 23.1 nM | – | – |
| ACGACGCAUAGUGAUACCAGUAGAACAUGAGGAUCACCCAUGUCUGUUAUGUACAAAUACUGCCCUUGGCAGCACUAUGCGUCAG | – | – | 9.79 nM | 10.7 nM |
| AGACAUGUAAGAUAAAUGACUUAUACAGAUACCAGACUGUCUAAUGUCCCUUGGCAGCUGCAUAACAUGAGGAUCACCCAUGUAA | 28 nM | 26.1 nM | – | – |
| AGUGUUAUAACUGAUACCAGACUUGCGCUUAAACAUGAGGAUCACCCAUGUAAAAUGGUUGUCCCUUGGCAGCAGAAAAUACACA | – | – | 74.1 nM | 21.6 nM |
| CACUUCAUGUGAGAUACCAGUGCCUUACAUGAGGAUCACCCAUGUCGUAAUGUGGAGAAGCACCCUUGGCAGCUCGCUUCGAGUG | – | – | 83.9 nM | 71.7 nM |
| UGUAACAUGAGGAUCACCCAUGUGAGUGAUACCAGACUAGUGUUGGUCCCUUGGCAGCACGCUGGACGAAUGUGUAGUCUAUGCG | – | – | 78.3 nM | 83.7 nM |
| UCAUAUUAGUGAGAUGUAAGGUAUCAUGAUACCAGUAGAUAAUUAUACCCUUGGCAGCAUAACAUGAGGAUCACCCAUGUACAUG | 25.6 nM | 23.3 nM | – | – |
| AGCCGAAACCUUGAUACCAGAUCAUGCUGCACAUGAGGAUCACCCAUGUCGUUAAACAUGGUCCCUUGGCAGCAAGUUAGGAUCU | – | – | 76.4 nM | 23.9 nM |
| AAGCUGGGUGUAAAAUAAAUAAUCACUGAUACCAGACUAUGAGAUGUCCCUUGGCAGCAGAAACAUGAGGAUCACCCAUGUAAUA | 20.7 nM | 21.5 nM | – | – |
| ACAUGAGGAUCACCCAUGUUCCUCGCCGAUACCAGUGAAGAAGAACGCCCUUGGCAGCGGAAAGAGUAUUUUGGAGAUGAGGUAC | 80.1 nM | 129 nM | – | – |
| AUAAGUAAUGUUACGUGUUUUAUUACAGAUACCAGACUAUACGUUGUCCCUUGGCAGCUGAAUUACAUGAGGAUCACCCAUGUUG | 15.1 nM | 17.3 nM | – | – |
| UAAAACAUGAGGAUCACCCAUGUAAUUGAUACCAGAGUGAUGAUCCUCCCUUGGCAGCAAAACGCUGAUUGAUUACAAUCAGCGA | – | – | 54.3 nM | 207 nM |
| UGACGAUACCUGGAUACCAGCGACAUGAGGAUCACCCAUGUAUGAGGAUCAGCCAUGUUAUGCCCUUGGCAGCCACGAAAGUCUU | 45.7 nM | 171 nM | – | – |
| UAAAACAUGAGGAUCACCCAUGUAAAAGAUACCAGAGUGAUGAUCCUCCCUUGGCAGCUUAACGCUGAUUGAUUACAAUCAGCGA | – | – | 93.9 nM | 180 nM |
